In ChEMBL document CHEMBL4706536, “Novel HIV-1 capsid-targeting small molecules of the PF74 binding site” (Eur J Med Chem, 2020):

Assays:
[1] = Cytotoxicity against human TZM cells expressing GFP assessed as reduction in cell viability after 72 hrs by XTT assay; format: cell-based
Outline: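 TZM-GFP cells were seeded at 1×10^4 per well and exposed continuously to increasing compound concentrations for 72 h. Viable cells were measured by XTT. CC50 came from a log(inhibitor) vs normalized response, variable-slope fit, averaged across independent experiments. Duplicate wells, ≥2 experiments, mean ± SD.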

[2] = tested on: Human immunodeficiency virus 1; test: Antiviral activity against HIV 1 NL4-3 infected in human TZM cells expressing GFP assessed as inhibition LTR-activated GFP expression at 2 uM preincubated for 24 hrs followed by viral infection and measured after 48 hrs relative to control; format: functional; conditions: Human immunodeficiency virus 1, NL4-3, TZM, time 72 hrs
Outline: (§1)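 TZM-GFP cells were seeded at 1×10^4 per well. After 24 h, medium was replaced with compound at a single concentration. After a further 24 h, cells were infected with HIV-1 NL4-3 (MOI = 1) and incubated 48 h. GFP-positive cells were counted by imaging and expressed as % inhibition of LTR-driven GFP versus compound-free DMSO control. Run in duplicate, at least two independent experiments.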

[3] = tested on: Human immunodeficiency virus 1; test: Antiviral activity against HIV 1 NL4-3 infected in human TZM cells expressing GFP assessed as inhibition LTR-activated GFP expression at 20 uM preincubated for 24 hrs followed by viral infection and measured after 48 hrs relative to control; format: functional; conditions: Human immunodeficiency virus 1, NL4-3, TZM, time 72 hrs; outline: as §1
[4] = Half life in human liver microsomes at 1 uM in presence of NADPH preincubated for 15 mins followed by NADPH addition and measured up to 60 mins by LC-MS/MS analysis; format: ADME, Microsome; conditions: time 15-75 min
Outline: (§2)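 Compound at 1 µM final was preincubated 15 min at 37 °C with human or mouse liver microsomes (0.5 mg/mL protein) and 1 mM MgCl2 in 0.1 M potassium phosphate, pH 7.4. The reaction was started with 1 mM NADPH at 37 °C and sampled at 0, 5, 15, 30 and 60 min. Samples were quenched in acetonitrile/0.1% formic acid with internal standard; t1/2 was determined by LC-MS/MS. A no-NADPH control ran in parallel. Done in duplicate.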

[5] = Half life in mouse liver microsomes at 1 uM in presence of NADPH preincubated for 15 mins followed by NADPH addition and measured up to 60 mins by LC-MS/MS analysis; format: ADME, Microsome; conditions: time 15-75 min; outline: as §2
[6] = tested on: Human immunodeficiency virus 1; test: Antiviral activity against HIV 1 NL4-3 infected in human TZM cells expressing GFP assessed as reduction in LTR-activated GFP expression preincubated for 24 hrs followed by viral infection and measured after 48 hrs; format: functional, organism-based; conditions: Human immunodeficiency virus 1, NL4-3, TZM
Outline: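 TZM-GFP cells were seeded at 1×10^4 per well. After 24 h they were given increasing compound concentrations for 24 h, then infected with HIV-1 NL4-3 (MOI = 1) for 48 h. GFP-positive cells were counted versus DMSO control. EC50 came from a log(inhibitor) vs normalized response, variable-slope fit, calculated per independent experiment and averaged. Duplicate wells, ≥2 experiments, mean ± SD.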

Compound	CC50 at 72 h [1]	inhibition at 2 µM [2]	inhibition at 20 µM [3]	half-life at 1 µM [4]	half-life at 1 µM [5]	EC50 [6]
CN(C(=O)[C@H](Cc1ccccc1)NC(=O)Cn1cnc2c1c(=O)n(C)c(=O)n2C)c1ccccc1	> 50 µM	10%	94%	4.7 min	1.2 min	
COc1ccc2[nH]cc(CC(=O)N[C@@H](Cc3ccccc3)C(=O)N(C)c3ccc(F)cc3)c2c1	> 50 µM					0.57 µM
CN(C(=O)[C@H](Cc1ccccc1)NC(=O)Cn1cnc2c1c(=O)n(C)c(=O)n2C)c1ccc(F)cc1	> 50 µM	14%	85%			
Cc1ccc(N(C)C(=O)[C@H](Cc2ccccc2)NC(=O)Cn2cnc3c2c(=O)n(C)c(=O)n3C)cc1	> 50 µM	18%	98%			
COc1ccc2[nH]cc(CC(=O)N[C@@H](Cc3ccccc3)C(=O)N(C)c3ccc(Cl)cc3)c2c1	> 50 µM			1.8 min	0.6 min	0.31 µM
COc1ccc2[nH]cc(CC(=O)N[C@@H](Cc3ccccc3)C(=O)N(C)c3cccc(F)c3)c2c1	> 50 µM					0.99 µM
COc1ccc2[nH]cc(CC(=O)N[C@@H](Cc3ccccc3)C(=O)N(C)c3ccc(C)cc3)c2c1	> 50 µM					0.28 µM
CN(C(=O)[C@H](Cc1ccccc1)NC(=O)Cc1c[nH]c2ccc(O)cc12)c1cccc(C(F)(F)F)c1	65 µM					0.48 µM
CN(C(=O)[C@H](Cc1ccccc1)NC(=O)Cn1cnc2c1c(=O)n(C)c(=O)n2C)c1cccc(Cl)c1	> 50 µM	0%	71%			
COc1ccc2[nH]cc(CC(=O)N[C@@H](Cc3ccccc3)C(=O)N(C)c3ccccc3)c2c1	48 µM			1.2 min	0.5 min	0.56 µM
CN(C(=O)[C@H](Cc1ccccc1)NC(=O)Cc1c[nH]c2ccc(O)cc12)c1ccc(F)cc1	> 50 µM					0.46 µM
CCN(C(=O)[C@H](Cc1ccccc1)NC(=O)Cn1cnc2c1c(=O)n(C)c(=O)n2C)c1ccccc1	> 50 µM	0%	94%			
CN(C(=O)[C@H](Cc1ccccc1)NC(=O)Cc1c[nH]c2ccc(O)cc12)c1cccc(Br)c1	> 100 µM					0.38 µM
CN(C(=O)[C@H](Cc1ccccc1)NC(=O)Cn1cnc2c1c(=O)n(C)c(=O)n2C)c1ccc(Cl)cc1	> 50 µM	6%	96%			
CN(C(=O)[C@H](Cc1ccccc1)NC(=O)Cn1cnc2c1c(=O)n(C)c(=O)n2C)c1cccc(F)c1	> 50 µM	1%	67%			
CN(C(=O)[C@H](Cc1ccccc1)NC(=O)Cc1c[nH]c2ccc(O)cc12)c1cccc(Cl)c1	> 100 µM					0.31 µM
CN(C(=O)[C@H](Cc1ccccc1)NC(=O)Cc1c[nH]c2ccc(O)cc12)c1cccc(F)c1	47 µM					0.32 µM
